Many of the other results were omitted from the sample, so hits are more common in it than they were.
BB579 growth dn – growth inhibitors of yeast BB579 in restrictive medium, primary screen, yeast lifespan-shortening project, S. cerevisiae; 140,000 tested, 0.51% active; OD615, 48 h; inhibition, % at 10 µM;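 active means inhibition above a set limit, 3 SD over the mean compound inhibition, cut at about 44% in these data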
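Assay system – yeast BB579 (DeaD) · Dosing – single compound dose of 10 µM, 0.25% DMSO final · Detection – OD615 turbidity measurement · Buffer or medium – CSMM-D restrictive synthetic medium containing dextrose (glucose) · Benchmarks – positive control amphotericin B 10 µg/mL · Incubation – 48 h exposure, 30 °C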
Yeast lifespan up – compounds extending yeast replicative lifespan, primary screen, S. cerevisiae, OD615; S. cerevisiae growth with nicotinamide; deaD strain in restrictive glucose medium; inhibition of the nicotinamide effect, % at 10 µM; 130,000 tested, 0.68% active;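 active means inhibition above a set limit, placed 3 SD over the median of all compounds, cut at about 26% in these data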
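System: Modified budding yeast, DeaD strain | Buffer or medium: Restrictive glucose medium | Also added: 1.5 mM nicotinamide | Doses: 10 µM single point, 0.25% DMSO | Schedule: 48 h compound exposure at 30 °C, humidified | Detection: Absorbance at 615 nm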
PostGolgi ctrl – growth inhibition of yeast control strain, primary screen, counter-screen for post-Golgi transport modulator project; efflux-deficient yeast background strain, growth absorbance A615, 16 h; inhibition, % at 10 µM; 98,000 tested, 5% active; AID 738, 2007
PostGolgi yeast – phenotypic screen on post-Golgi transport, primary screen | post-Golgi transport phenotypic cell assay | inhibition, % at 10 µM | 98,000 tested, 0.9% active;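 further: yeast cells grown in 1536-well plates; yeast grown about 18 h at 30C before absorbance read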
Each line names hits and unclear results; the compound was inactive in the other large screens. Unless noted, no stated cut-off is given here; in the data, active means inhibition above about 30%; inactive means the rest.

COc1ccc(CNC(=O)C2CCN(S(=O)(=O)c3cc(OC)ccc3OC)CC2)cc1	none
CCCCNS(=O)(=O)c1ccc(OCC(=O)OC)cc1	none (no result: PostGolgi ctrl, PostGolgi yeast)
N#Cc1nc(COc2ccccc2Cl)oc1NCc1cccnc1	PostGolgi ctrl 47, PostGolgi yeast 59
O=C(NCc1ccccn1)c1ccc(CNS(=O)(=O)c2cccc(Cl)c2)cc1	none (no result: PostGolgi ctrl, PostGolgi yeast)
O=[N+]([O-])c1ccc(N/N=C/c2c[nH]c3ccccc23)c(S(=O)(=O)Nc2ccc(Cl)cc2)c1	PostGolgi yeast 86.5
O=C(NCc1ccco1)c1cc(S(=O)(=O)N2CCOCC2)ccc1Cl	PostGolgi ctrl 35.4
COc1ccc(C)cc1S(=O)(=O)N1CCC(C)CC1	PostGolgi ctrl 41.6
O=C(CCNc1ccc(F)cc1)c1ccco1	none
COCCn1c(SCCCC(=O)c2ccc(Br)cc2)nnc1-c1ccncc1	PostGolgi ctrl 36.4
CC(C)(C)c1ccc(C(=O)NCCCN2CCN(CCCNC(=O)c3ccc(C(C)(C)C)cc3)CC2)cc1	none (no result: PostGolgi ctrl, PostGolgi yeast)
COC(=O)c1cccc(C(=O)Nc2ccc(F)cc2)n1	PostGolgi ctrl 31.6
CCN1C(=O)c2cccc3c(NC(=O)c4ccc(OC)c(OC)c4)ccc1c23	none
O=C(CSc1nn(-c2ccccc2)c(=S)s1)Nn1cnnc1	PostGolgi ctrl 35
CCn1c(COc2ccccc2Cl)nnc1SCC(=O)Nc1ncccc1C	none (no result: PostGolgi ctrl, PostGolgi yeast)
O=C(Cn1nnc(-c2ccc(S(=O)(=O)N3CCCC3)cc2)n1)NCC1CCCO1 (centres undefined)	PostGolgi yeast 34
CCCOC(=O)c1ccc(NC(=O)c2cc(OC)c(OC)c(OC)c2Br)cc1	none
CCCCC(c1nnnn1CC1CCCO1)N1CCN(c2cc(Cl)ccc2C)CC1 (centres undefined)	PostGolgi ctrl 31
COC(=O)c1ccc2c(=O)n(CC3CCCO3)c(SCC(=O)Nc3ccccc3Cl)nc2c1 (centres undefined)	none
CCOc1ccccc1NC(=O)C1CCCN(S(=O)(=O)c2ccc(OC)c(C)c2)C1 (centres undefined)	PostGolgi ctrl 31.4
C=CCn1c(SCC(=O)Nc2ccccc2OC)nnc1-c1ccco1	none
Cc1cc(Cl)cc(Br)c1OCCCN1C(=O)NC(C)(C)C1=O	none
C/C(CCc1oc2c(Br)cc(Br)cc2c1-c1ccc(C)o1)=N\O	none (no result: Yeast lifespan up, PostGolgi ctrl, PostGolgi yeast)
Nc1c(C(=O)c2cccs2)oc2ccccc12	none
O=C(c1cc(-c2ccc(O)cc2)on1)N1CCc2ccccc2C1	none
COc1ccccc1NC(=O)CN1C(=O)C(C)SC(C)C1=O (centres undefined)	none (no result: PostGolgi ctrl, PostGolgi yeast)
O=C1[C@@H]2[C@@H]3C[C@@H]([C@H]4ON=C(c5ccc(OCc6ccccc6)cc5)[C@@H]34)[C@@H]2C(=O)N1c1ccc2c(c1)OCO2	none (no result: PostGolgi ctrl, PostGolgi yeast)
O=C(N/N=C/c1cccc(Oc2ccccc2)c1)c1cccc(Br)c1	PostGolgi ctrl 31.3
CCCCCCCCCCCCCCCC[n+]1ccc(C(N)=O)cc1	BB579 growth dn 100 (no result: PostGolgi ctrl, PostGolgi yeast)
O=C(CSc1nc(C2CC2)nc2ccccc12)N1CCc2ccccc2C1	PostGolgi ctrl 67.7
COc1cc2c(cc1NS(=O)(=O)N1CCCC1)oc1ccccc12	PostGolgi ctrl 49
CCN(CCO)C(=O)C12CCC(C)(C(=O)C1)C2(C)C (centres undefined)	Yeast lifespan up 68
O=[N+]([O-])c1ccc(N/N=C/c2cn(Cc3ccc(F)cc3)c3ccccc23)nc1	none (no result: PostGolgi ctrl, PostGolgi yeast)
CCOC(=O)c1c(C)nc2c(c1-c1ccccc1)C(=O)c1ccccc1-2	PostGolgi ctrl 35.1
Fc1cccc2sc(Nc3nnc(-c4ccccc4)o3)nc12	Yeast lifespan up 60
CC1(C)N([O-])C2=C(c3ccccc3C2=O)[N+](=O)C1(C)C	Yeast lifespan up 53
CC(=O)Nc1cccc(Oc2ccc(-c3noc(C)n3)cc2)c1	none
Cc1ccc(C(=O)Nc2ccccc2C(=O)NCc2ccco2)cc1S(=O)(=O)N1CCCCC1	PostGolgi ctrl 97.0
Cc1[nH]c2ccccc2c1C1(O)C(=O)N(C(C)C)c2ccccc21 (centres undefined)	none
COCCN(C(=O)C(C)C)c1nnc(-c2cccc(C)c2)s1	none
COC(=O)CSC1=NS(=O)(=O)c2ccccc21	none
COC(=O)c1cc(OC)c(OC)cc1NC(=O)C(C)c1ccc([N+](=O)[O-])cc1 (centres undefined)	none (no result: PostGolgi ctrl, PostGolgi yeast)
CC(NC(=O)C(C(=O)c1cccc([N+](=O)[O-])c1)n1cc(Cl)ccc1=O)c1ccccc1 (centres undefined)	none (no result: PostGolgi ctrl, PostGolgi yeast)
Cc1c(CNC2CCCC2)c(C(=O)O)c(C)n1Cc1ccccc1	none (no result: PostGolgi ctrl, PostGolgi yeast)
COc1ccc(/C=N/NC(=O)c2csc(-n3nc(C)cc3C(F)(F)F)n2)cc1	Yeast lifespan up 142
COc1ccc(-c2cc(C3CC3)nc3sc(C#N)c(N)c23)cc1	PostGolgi ctrl 63
NC(=O)c1cc(-c2ccccc2)nc(N2CCOCC2)n1	none
C=CCn1c(SCC(O)Cn2c3ccccc3c3ccccc32)nnc1-c1ccco1 (centres undefined)	PostGolgi ctrl 46.3
CCc1ccc(NC(=O)C(=O)NNC(=O)COc2cccc(OC)c2)cc1	none (no result: PostGolgi ctrl, PostGolgi yeast)
CO/N=C(/CNC(=O)c1ccc(Cl)cc1Cl)c1ccc(Cl)cc1	none
N#Cc1sc2nc(-c3cccs3)cc(-c3ccc(Cl)cc3)c2c1N	none
CCN(CC)CCn1nc(C)nc1-c1ccccc1O	PostGolgi yeast 40
CNC(=O)CSc1nnnn1-c1cc(C)ccc1C	none (no result: Yeast lifespan up, PostGolgi ctrl, PostGolgi yeast)
FC(F)(F)c1cc(-c2ccccc2)nc(NCc2cccnc2)n1	PostGolgi ctrl 34.0
CC1CCCCC1NS(=O)(=O)c1ccc(-n2cnnn2)cc1 (centres undefined)	Yeast lifespan up 46
CCc1ccc(C(CC(=O)c2ccc(Cl)cc2)C(=O)O)cc1 (centres undefined)	Yeast lifespan up 31
O=S(=O)(NCC(c1cccnc1)N1CCN(c2ccccc2)CC1)c1cccs1 (centres undefined)	PostGolgi ctrl 54.8, PostGolgi yeast 87.6
CCCN1Cc2cccc(C(=O)Nc3ccc4c(c3)OCCO4)c2C1=O	PostGolgi ctrl 35.8
Clc1ccc(-c2nnc3n2CCCCC3)cc1	none
Cc1ccccc1[C@@H]1C(C#N)=C(N)S[C@H]1C(=O)c1ccccc1	none
CCCCCc1nc2c(=O)n(C)c3ccccc3c2o1	none
O=C(Cn1nc(-c2ccccc2)c2ccccc2c1=O)Nc1cccnc1	none
CCC1(C)N([O-])C(C)=C(c2ccccc2)[N+]1=O (centres undefined)	none
CCCCOC(=O)Nc1nnc(CCOCC)s1	none
Cc1cc(/C=C(\C#N)c2nc3ccccc3[nH]2)c(C)n1C	none (no result: PostGolgi ctrl, PostGolgi yeast)
COc1ccc(NC(=O)C2CCCN2S(=O)(=O)c2cccc3cccnc23)c(OC)c1 (centres undefined)	BB579 growth dn 98, PostGolgi ctrl 95, PostGolgi yeast 97
CCOC(=O)CN1C(=O)N[C@H](c2ccc(Br)cc2)C(C(C)=O)=C1C	Yeast lifespan up 45.9 (no result: PostGolgi ctrl, PostGolgi yeast)
COc1ccc(-c2[nH]ncc2/C=C(/C#N)C(=O)NC2CCCCCC2)cc1	PostGolgi ctrl 50
CCCNC(=O)CN(CCc1ccccc1)S(C)(=O)=O	none

Source: PubChem BioAssay
